Active and inactive are the calls of the source. No cut-off for these calls is given here.

As a reminder, the IC50 is the concentration at which inhibition is half-maximal. Low readings indicate inhibition by little substance, high ones a need for much substance.

Test [1] deals with MV4-11. The experiment in a line: Antiproliferative activity against human MV4-11 cells incubated for 72 hrs by CCK-8 assay. It is filed as functional, cell-based. Conditions: MV4-11, 72 h. On the technique in general: Formazan colour is commonly taken as a measure of viable cells.
A short description of test [2]: Inhibition of […] BRD4 bromodomain 1 incubated for 60 mins by TR-FRET assay. For orientation: In TR-FRET formats the signal depends on donor and acceptor labels being close together.
Test [3] deals with HL-60. Nature of the test: Antiproliferative activity against human HL60 cells incubated for 72 hrs by CCK-8 assay. It is filed as functional, cell-based. The conditions noted are these: HL-60, 72 h.
In test [4] the test system is MV4-11. The experiment in a line: Induction of apoptosis in human MV4-11 cells assessed as viable cells level at 1 uM incubated for 24 hrs by Annexin V-FITC and propidium iodide staining based flow cytometry (reference value: 97.7%). It is filed as functional. On the technique in general: In flow cytometry, cells or beads pass a laser one at a time.
Test [5] has as its system MV4-11. Nature of the test: Induction of apoptosis in human MV4-11 cells assessed as early apoptotic cells level at 1 uM incubated for 24 hrs by Annexin V-FITC and propidium iodide staining based flow cytometry (reference value: 0.8%). It is filed as functional.
For test [6], the system named is MV4-11. The experiment in a line: Induction of apoptosis in human MV4-11 cells assessed as late apoptotic cells level at 1 uM incubated for 24 hrs by Annexin V-FITC and propidium iodide staining based flow cytometry (reference value: 1.5%). It is filed as functional.
The subject of test [7] is MV4-11. Nature of the test: Induction of apoptosis in human MV4-11 cells assessed as necrotic cells level at 1 uM incubated for 24 hrs by Annexin V-FITC and propidium iodide staining based flow cytometry (reference value: 0.0%). The test is classed as functional.
In test [8] the test system is MV4-11. The experiment in a line: Induction of apoptosis in human MV4-11 cells assessed as viable cells level at 5 uM incubated for 24 hrs by Annexin V-FITC and propidium iodide staining based flow cytometry (reference value: 97.7%). The test is classed as functional.
The test system of test [9] is MV4-11. Nature of the test: Induction of apoptosis in human MV4-11 cells assessed as early apoptotic cells level at 5 uM incubated for 24 hrs by Annexin V-FITC and propidium iodide staining based flow cytometry (reference value: 0.8%). It is filed as functional.
Test [10] has as its system MV4-11. The experiment in a line: Induction of apoptosis in human MV4-11 cells assessed as late apoptotic cells level at 5 uM incubated for 24 hrs by Annexin V-FITC and propidium iodide staining based flow cytometry (reference value: 1.5%). The test is classed as functional.
The subject of test [11] is MV4-11. Nature of the test: Induction of apoptosis in human MV4-11 cells assessed as necrotic cells level at 5 uM incubated for 24 hrs by Annexin V-FITC and propidium iodide staining based flow cytometry (reference value: 0.0%). The test is classed as functional.
Test [12] concerns MV4-11. Nature of the test: Reduction in c-Myc protein expression in human MV4-11 cells at 1 to 10 uM incubated for 4 hrs Western blotting. It is filed as functional, cell-based. The method in brief: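 MV4;11 leukemia cells (used within two months) were grown in IMDM with 10% FBS and 1% penicillin-streptomycin at 37℃ and 5% CO2. Log-phase cells were cultured 24 h, then treated for 4 h. They were lysed at 4℃ and protein was quantified by BCA. Lysates were run on SDS-PAGE (10% separating, 4% stacking gel) and transferred to PVDF. Membranes were blocked 2 h in 5% milk/TBST, probed overnight at 4℃ with anti-c-myc and anti-β-actin, and given secondary antibody for 2 h.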

Test [13] concerns MV4-11. The experiment in a line: Induction of cell cycle arrest in human MV4-11 cells assessed as accumulation at G1 phase incubated for 24 hrs by propidium iodide staining based flow cytometry. The test is classed as functional. The procedure, abridged:
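MV4;11 cells, used within two months of culture, grown in IMDM with 10% FBS and 1% penicillin-streptomycin at 37℃ under CO2. Cells were treated with compound for 24 h and then processed with a cell cycle detection kit following the kit protocol. Phase distribution was analysed by flow cytometry.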

For `CCCCc1ccc(Nc2ncc3c(n2)N(C2CCCC2)Cc2nnc(C)n2-3)cc1`, the IC50 in test [1] was above 30 µM; in [2], 1.43 µM; in test [3], above 30 µM.
As to `COc1cccc(Nc2ncc3c(n2)N(C2CCCC2)Cc2nnc(C)n2-3)c1`, the 50% inhibitory concentration (IC50) was 6.74 µM in test [1], 0.18 µM in [2] and 25.5 µM in [3].
Take `Cc1nnc2n1-c1cnc(Nc3ccccc3[N+](=O)[O-])nc1N(C1CCCC1)C2`: the values for the half-inhibitory concentration (IC50) in test [1], in test [2] and in [3] were 10.7 µM, 0.18 µM and above 30 µM, respectively.
Regarding `Cc1ccc(Nc2ncc3c(n2)N(C2CCCC2)Cc2nnc(C)n2-3)cc1`, the results for the concentration for half-maximal inhibition (IC50) in test [1], in test [2] and in test [3] were 7.34 µM, 0.38 µM and 29 µM, respectively.
In the same order, the values of `Cc1ccccc1Nc1ncc2c(n1)N(C1CCCC1)Cc1nnc(C)n1-2` are 8.46 µM, 0.41 µM and above 30 µM.
Regarding `Cc1nnc2n1-c1cnc(Nc3cccc(Cl)c3)nc1N(C1CCCC1)C2`, the half-inhibitory concentration (IC50) in test [1] was above 30 µM; in test [2], 1.43 µM; in test [3], above 30 µM.
As to `Cc1nnc2n1-c1cnc(Nc3ccc(N)cc3)nc1N(C1CCCC1)C2`, the IC50 in test [1] came to 1.53 µM; in test [2] it was 0.079 µM; in test [3] it was 7.16 µM. For the same molecule, the Activity in test [4] worked out at 89.7%; in [5], 0.5%; in test [6], 3.9%; in test [7], 5.9%; in test [8], 72.5%; in test [9], 3.8%. Further, the Activity is 20.4% in test [10], 3.4% in test [11] and “Dose-dependent effect” in test [13]. Besides, in [12], the result was Active.
Turning to `Cc1nnc2n1-c1cnc(Nc3ccc(Cl)cc3)nc1N(C1CCCC1)C2`, the IC50 in [1] is above 30 µM; in [2], 1.54 µM; in [3], above 30 µM.
Regarding `COc1ccc(Nc2ncc3c(n2)N(C2CCCC2)Cc2nnc(C)n2-3)cc1OC`, the concentration for half-maximal inhibition (IC50) was 6.79 µM in test [1], 0.22 µM in test [2] and 26.7 µM in test [3].
In the case of `Cc1cccc(Nc2ncc3c(n2)N(C2CCCC2)Cc2nnc(C)n2-3)c1`, the IC50 in test [1] was above 30 µM; in test [2], 1.56 µM; in test [3], above 30 µM.
In the case of `Cc1nnc2n1-c1cnc(Nc3ccc([N+](=O)[O-])cc3)nc1N(C1CCCC1)C2`, the concentration for half-maximal inhibition (IC50) in [1] is 21.4 µM; in [2] it was 0.54 µM; in test [3], above 30 µM.
Turning to `Cc1nnc2n1-c1cnc(Nc3ccc(C(C)C)cc3)nc1N(C1CCCC1)C2`, the values for the IC50 in [1], in test [2] and in test [3] were 16.2 µM, 0.86 µM and above 30 µM, respectively.
`Cc1nnc2n1-c1cnc(Nc3ccc(S(C)(=O)=O)cc3)nc1N(C1CCCC1)C2`: the values for the IC50 in [1], in [2] and in test [3] were 1.92 µM, 0.089 µM and 7.85 µM, respectively.
Take `Cc1nnc2n1-c1cnc(Nc3ccccc3)nc1N(C1CCCC1)C2`: the IC50 in test [1] was 5.53 µM; in test [2], 0.22 µM; in [3], 21.4 µM.
Take `Cc1nnc2n1-c1cnc(Nc3ccc(F)cc3)nc1N(C1CCCC1)C2`: the IC50 in [1] is above 30 µM; in [2] it was 1.28 µM; in test [3] it was above 30 µM.
As to `COc1ccccc1Nc1ncc2c(n1)N(C1CCCC1)Cc1nnc(C)n1-2`, the results for the IC50 in test [1], in test [2] and in test [3] were 4.17 µM, 0.16 µM and 19.2 µM, respectively.
`Cc1nnc2n1-c1cnc(Nc3ccc(C(C)(C)C)cc3)nc1N(C1CCCC1)C2`: the IC50 in [1], in test [2] and in test [3] was above 30 µM each time.
`COc1ccc(Nc2ncc3c(n2)N(C2CCCC2)Cc2nnc(C)n2-3)cc1`: the values for the IC50 in test [1], in test [2] and in test [3] were 4.84 µM, 0.16 µM and 18.7 µM, respectively.
In the case of `Cc1sc2c(c1C)C(c1ccc(Cl)cc1)=N[C@@H](CC(=O)OC(C)(C)C)c1nnc(C)n1-2`, the IC50 amounted to 0.57 µM in test [1], 0.066 µM in test [2] and 2.91 µM in test [3]. Further, the Activity in [4] is reported as 84.5%; in test [5], 0.2%; in test [6], 9.1%; in test [7], 6.1%; in [8], 61.6%; in test [9] it was 2.5%. Besides, the Activity in test [10] is 31.9%; in [11] it was 4%; in test [13] it was “Dose-dependent effect”.

Values taken from ChEMBL document CHEMBL4340554, “Design, synthesis and biological evaluation of novel 4,5-dihydro-[1,2,4]triazolo[4,3-f]pteridine derivatives as potential BRD4 inhibitors” (Bioorg Med Chem, 2019).
